For experiment [1], the target named is T1, Serotonin (5-HT) receptor (Rattus norvegicus) (UniProt P35563+P35365+P32305+P31388+Q9JJ16+P28564+P30994+Q62758+P08909+P14842+P30940+P35364+P19327+P28565). Put plainly: Evaluated for receptor mediated feedback inhibition of 5-HTP formation in striatum tissue of rat brain when administered subcutaneously. It is filed as functional, tissue-based. The procedure, abridged: (§1)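 Reserpinized male Sprague-Dawley rats (200–300 g), compounds in saline (occasionally a few drops of glacial acetic acid and/or warming), near-neutral pH, given sc at 5 or 10 mL/kg. Reserpine was in acetic acid/5.5% glucose. 5-HTP formation was measured in the brain part. The ED50 is the dose giving a half-maximal decrease, from dose-response curves of four to six doses (n = 3-4).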

In experiment [2] the target is T1, Serotonin (5-HT) receptor (Rattus norvegicus). Put plainly: Evaluated for receptor mediated feedback inhibition of 5-HTP formation in hemisphere of rat brain when administered subcutaneously. The format is functional. Put shortly:
as §1

For experiment [3] the target is unchanged. The experiment in a line: Evaluated for receptor mediated feedback inhibition of 5-HTP formation in limbic tissue of rat brain when administered subcutaneously. The format is functional, tissue-based. To be noted: Limbic system. Put shortly: as §1

Experimental findings from ChEMBL document CHEMBL1124279, “N,N-Dialkylated monophenolic trans-2-phenylcyclopropylamines: novel central 5-hydroxytryptamine receptor agonists” (J Med Chem, 1988) are described below.

In the case of `CCCN(CCC)[C@@H]1CCc2cccc(O)c2C1`, the ED50 is 0.065 µmol/kg in experiment [1], 0.077 µmol/kg in experiment [2] and 0.061 µmol/kg in experiment [3].
The like results for `CCCN(CCC)C1CC1c1ccccc1O` (stereo in doubt; 8) were, in that order, 0.36 µmol/kg, 0.36 µmol/kg and 0.41 µmol/kg.
For the compound `CCCN(CCC)C1CC1c1cccc(O)c1` (stereo in doubt; (+)-18), the ED50 in experiment [1], in experiment [2] and in experiment [3] was above 50 µmol/kg in each case.
On to `CCCN(CCC)C1CC1c1ccc(O)c(O)c1` (stereo not given), for which the ED50 in experiment [1], in experiment [2] and in experiment [3] was above 50 µmol/kg throughout.
For `CCN(CC)C1CC1c1cccc(O)c1` (stereo not given), the figures for the ED50 in experiment [1], in experiment [2] and in experiment [3] were 0.32 µmol/kg, 0.4 µmol/kg and 0.34 µmol/kg, respectively.
On to `CCCN(CCC)C1CC1c1ccccc1O` (single isomer, unassigned; (-)), for which the values for the ED50 in experiment [1], in experiment [2] and in experiment [3] were 0.26 µmol/kg, 0.38 µmol/kg and 0.28 µmol/kg, respectively.
As to `CCCN(CCC)C1CC1c1ccccc1O` (single isomer, unassigned; (+)), the ED50 in experiment [1] was 14.5 µmol/kg; in experiment [2] it was above 50 µmol/kg; in experiment [3], above 50 µmol/kg.
Regarding `CCN(CC)C1CC1c1ccccc1O` (stereo not given), the ED50 in experiment [1] was determined as 1.2 µmol/kg; in experiment [2], 0.8 µmol/kg; in experiment [3] it was 0.82 µmol/kg.
The corresponding values for `CCCN(CCC)C1CC1c1ccc(O)cc1` (stereo not given) are above 50 µmol/kg, above 50 µmol/kg and above 50 µmol/kg.
The corresponding values for `CCCN(CCC)C1CC1c1cccc(O)c1` (single isomer, unassigned; (-)) are 0.28 µmol/kg, 0.35 µmol/kg and 0.34 µmol/kg.
The like results for `CCCCN(CCCC)C1CC1c1cccc(O)c1` (stereo not given) were, in that order, above 50 µmol/kg, above 50 µmol/kg and above 50 µmol/kg.
For the compound `CCCN(CCC)C1CC1c1ccccc1OC` (stereo not given), the ED50 in experiment [2] amounted to 0.72 µmol/kg; in experiment [3], 0.93 µmol/kg.
Regarding `CCCCN(CCCC)C1CC1c1ccccc1O` (stereo not given), the ED50 in experiment [1], in experiment [2] and in experiment [3] was above 50 µmol/kg each time.
On to `CN(C)C1CC1c1ccccc1O` (stereo not given), for which the ED50 stood at 3.45 µmol/kg in experiment [1], 9.31 µmol/kg in experiment [2] and 6.2 µmol/kg in experiment [3].
The corresponding values for `CN(C)C1CC1c1cccc(O)c1` (stereo not given) are 8.59 µmol/kg, 25.1 µmol/kg and 10.8 µmol/kg.
`CCCN(CCC)C1CC1c1cccc(OC)c1` (stereo not given): the ED50 was 1.17 µmol/kg in experiment [1], 1.43 µmol/kg in experiment [2] and 2.06 µmol/kg in experiment [3].
Turning to `CCCN(CCC)C1CC1c1cccc(O)c1` (stereo in doubt; 18), the ED50 was found to be 0.47 µmol/kg in experiment [1], 0.58 µmol/kg in experiment [2] and 0.66 µmol/kg in experiment [3].
